TRPC6 inh: inhibitors of mouse TRPC6 channel | AID 2553 | Q61143 | B-score at 10 µM | HEK293-TRPC6, membrane potential dye, ACh-evoked depolarization; stronger effect = lower value | hit rate 1.1% among 310,000;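 active = B-score under library mean minus 3 SD, initial fluorescence not abnormally high, positive integrated signal ratio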;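 note: B-score derived from integrated fluorescence ratio over the kinetic read; more negative B-score means stronger inhibition of depolarization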
Target sequence (Q61143 whole entry, looked up): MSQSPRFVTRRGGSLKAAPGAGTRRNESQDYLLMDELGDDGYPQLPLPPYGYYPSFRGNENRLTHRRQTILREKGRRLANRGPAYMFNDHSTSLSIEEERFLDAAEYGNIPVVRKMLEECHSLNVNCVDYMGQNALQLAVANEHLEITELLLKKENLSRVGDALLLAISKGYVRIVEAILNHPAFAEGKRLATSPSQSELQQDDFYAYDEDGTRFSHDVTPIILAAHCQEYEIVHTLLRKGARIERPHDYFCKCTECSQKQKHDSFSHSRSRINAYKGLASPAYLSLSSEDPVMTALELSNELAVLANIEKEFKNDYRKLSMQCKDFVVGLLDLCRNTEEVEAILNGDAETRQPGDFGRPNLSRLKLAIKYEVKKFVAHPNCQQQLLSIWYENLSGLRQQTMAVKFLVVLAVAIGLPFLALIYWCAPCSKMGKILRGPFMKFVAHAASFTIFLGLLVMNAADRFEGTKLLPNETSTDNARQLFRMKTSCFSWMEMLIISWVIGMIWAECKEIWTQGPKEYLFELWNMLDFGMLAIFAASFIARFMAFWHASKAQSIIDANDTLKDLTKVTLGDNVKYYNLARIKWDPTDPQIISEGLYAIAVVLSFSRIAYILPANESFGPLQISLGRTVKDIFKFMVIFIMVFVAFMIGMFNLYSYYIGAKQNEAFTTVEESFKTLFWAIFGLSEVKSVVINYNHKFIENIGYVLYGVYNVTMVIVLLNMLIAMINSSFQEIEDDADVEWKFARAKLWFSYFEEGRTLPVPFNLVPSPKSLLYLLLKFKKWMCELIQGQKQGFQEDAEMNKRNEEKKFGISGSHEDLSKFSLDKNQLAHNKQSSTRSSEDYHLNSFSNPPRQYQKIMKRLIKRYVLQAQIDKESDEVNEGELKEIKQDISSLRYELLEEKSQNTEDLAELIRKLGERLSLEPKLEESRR
TRPC4 inh: TRPC4 (mouse) channel inhibition; B-score at 10 µM; hit rate 0.39% among 300,000; HEK293 TRPC4beta/mu-opioid, DAMGO-evoked Fluo4 calcium flux; stronger effect = lower value;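 active = B-score over 3 SD under the library average, no early fluorescence shift, positive overall ratio signal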
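Material: HEK293 cells with stable TRPC4beta plus mu-opioid receptor expression / Probe or stimulus: DAMGO in two steps, submaximal then maximal / Compound: single concentration per test compound / Technique: kinetic Fluo4 fluorescence imaging of calcium influx / Read-out: per-well B score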
TRPC4 act: activators of mouse TRPC4 channel; Q9QUQ5; B-score at 10 µM; HEK293 TRPC4beta/mu-opioid, Fluo4 calcium fluorescence; stronger effect = higher value; hit rate 0.49% among 310,000;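 active = B-score above 5 SD of library B-scores, and initial fluorescence ratio not above library mean plus 5 SD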;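 note: positive B-score marks a calcium rise read as TRPC4 activation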
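Assay system: HEK293 cells stably co-expressing mouse TRPC4beta and mu-opioid receptor / Timing: Fluo4 dye loading 45 min at room temperature, 110 s recording / Signal: Fluo4 calcium-sensitive dye fluorescence, kinetic, 1 Hz baseline / Read-out: integrated baseline-normalised fluorescence ratio, converted to per-well B score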
TRPC6 activator: activators of mouse TRPC6 channel | Q61143 | HEK293-TRPC6 membrane potential dye fluorescence; stronger effect = higher value | B-score at 10 µM | hit rate 0.13% among 310,000;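 active = B-score of the integrated fluorescence ratio above library mean plus 3 SD, and starting fluorescence ratio within library mean plus 5 SD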;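 note: higher score means more depolarization so channel activation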
TRPC4 potent: allosterically enhances the mouse TRPC4 cation channel; Q9QUQ5; HEK293 TRPC4beta/mu-opioid, DAMGO EC20, Fluo-4 Ca2+ flux; stronger effect = higher value; B-score at 10 µM; hit rate 0.42% among 310,000;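 active = B-score of calcium response area above 5 SD of library B-scores, with initial fluorescence ratio within 5 SD of library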;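 note: B-score of integrated fluorescence ratio over time as area under calcium response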
TRPC4 spec 2: second check of whether TRPC6 inhibitors also affect mouse TRPC4; HEK293 TRPC4/MOR, membrane potential dye fluorescence; channel activated by saturating DAMGO dose; shares compounds with TRPC6 inh; hit rate 42% among 920; inhibition, % at 10 µM;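 active = compounds whose fluorescence signal differed from control wells by over 3 SD, either direction, in both duplicate plates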
TRPC4 spec: mouse TRPC4 off-target activity of TRPC6 inhibitors; activity change, negative = inhibition, % at 10 µM; HEK293 TRPC4/mu-opioid, membrane potential fluorescence; hit rate 61% among 920; shares compounds with TRPC6 inh;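 active = rise or fall in signal beyond 3 SD of buffer-only wells in both replicate plates, either sign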;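 note: integrated kinetic ratio of fluorescence range over baseline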
HEK293 MPD ctr 2-1: parental HEK293 nonspecific activity of TRPC6 inhibitors, second screen | shares compounds with TRPC6 inh | parental HEK293 membrane potential dye fluorescence; maximal acetylcholine challenge after compound addition | signal change vs control, % at 10 µM | hit rate 31% among 920 | AID 2779;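 active = membrane potential signal moving either way by over 3 SD of the maximum-effect control, in both duplicate plates, meaning non-specific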
HEK293 MPD ctr-1: parental HEK293 nonspecific activity of TRPC6 inhibitors; membrane potential signal change, % at 10 µM; parental HEK293 membrane potential dye fluorescence; hit rate 60% among 920; shares compounds with TRPC6 inh;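 active = membrane potential signal shifting up or down by more than 3 SD of buffer-only wells, on both duplicate plates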
HEK293 MPD ctr-2: checks TRPC6 modulator effects in parental HEK293 cells | membrane potential signal change, % at 10 µM | shares compounds with TRPC6 inh | membrane potential dye fluorescence | hit rate 51% among 2,400 | AID 488924;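 active = membrane potential signal moves up or down beyond 5 SD from buffer-only wells, on both duplicate plates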
HEK293 MPD ctr 2-2: second counter-screen for TRPC6 modulators: effect in parental HEK293 cells; shares compounds with TRPC6 inh; inhibition, % at 10 µM; AID 488926; hit rate 14% among 2,400; membrane potential dye fluorescence; after compound, maximal acetylcholine stimulation;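 active = membrane potential signal drops by more than 5 SD from the mean control signal, in both duplicate plates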;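 note: plate controls were acetylcholine ECmax control wells for no effect and buffer only wells for full effect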
TRPC4 ctr mod: selectivity of TRPC6 modulators against mouse TRPC4; shares compounds with TRPC6 inh; HEK293 TRPC4/mu-opioid, membrane potential fluorescence; hit rate 69% among 2,400; percent change from control (negative = decrease, positive = increase), % at 10 µM;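 active = membrane potential signal moved up or down beyond 5 SD of buffer control wells, in both duplicate plates, actives on both sides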;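 note: plate controls were assay buffer wells for no effect and DAMGO maximal-effect wells for full effect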
TRPC4 ctr inh 2: mouse TRPC4 off-target activity of TRPC6 modulators, second screen | shares compounds with TRPC6 inh | HEK293 TRPC4/mu-opioid, membrane potential dye fluorescence; stimulated with maximal-effect DAMGO | hit rate 55% among 2,400 | AID 488928 | inhibition, % at 10 µM;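 active = drop in membrane potential signal beyond 5 SD of the control wells in both duplicate plates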;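 note: TRPC4 counter screen for TRPC6 hits run under conditions tuned for TRPC6 not TRPC4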
TRPC6 inh conf: mouse TRPC6 inhibitor confirmation | shares compounds with TRPC6 inh | HEK293-TRPC6, membrane potential dye, ACh-evoked depolarization | inhibition, % at 10 µM | hit rate 43% among 3,300 | AID 488960;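 active = fluorescence ratio falls more than 5 SD below the full-stimulation control mean, in both duplicate runs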;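 note: integrated fluorescence ratio of peak minus minimum over baseline after agonist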
TRPC6 act confirm: confirmation of mouse TRPC6 activators. shares compounds with TRPC6 inh. HEK293-TRPC6 membrane potential dye fluorescence, FDSS. activation, % at 10 µM. hit rate 11% among 2,800. AID 488961;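 active = ratio signal rise beyond 5 SD above unstimulated control wells' mean, seen in both duplicate runs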;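 note: plate controls were buffer EC0 wells for no effect and acetylcholine ECmax response for full effect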
The depositor's hits bear a star; i = inactive; nt = not tested or not shown. Compounds with a hit are over-represented: about 2.3% of the library has one in this group of screens.

SMILES	TRPC6 inh	TRPC4 inh	TRPC4 act	TRPC6 activator	TRPC4 potent	HEK293 MPD ctr-2	HEK293 MPD ctr 2-2	TRPC4 ctr mod	TRPC4 ctr inh 2	TRPC6 inh conf	TRPC6 act confirm	others
CCCC(=O)N1CCN(Cc2ccc3c(c2)OCO3)CC1	i	i	i	i	i	nt	nt	nt	nt	nt	nt
O=[N+]([O-])c1ccc(/C=N/Nc2nc(N3CCCCC3)nc(N3CCCCC3)n2)cc1	-6*	i	i	i	i	i	i	i	i	i	i
COc1cccc(-c2nc(SCC(=O)Nc3nc(-c4ccccc4)c(C)s3)[nH]c(=O)c2C#N)c1	i	i	i	i	i	nt	nt	nt	nt	nt	nt
CN(Cc1ccccc1)c1nc(N)nc(Cl)c1C=O	i	i	i	i	i	nt	nt	nt	nt	nt	nt
Cc1ccc(-n2cc(CNCCCn3ccnc3C)c(-c3ccc(F)cc3)n2)cc1	i	i	i	i	i	nt	nt	nt	nt	nt	nt
CCN(CC)CC(=O)Nc1cc(N(C)C)nc2ccccc12	-7.5*	i	i	i	i	nt	nt	nt	nt	68%*	i	TRPC4 spec 2=70%*;TRPC4 spec=-25%*;HEK293 MPD ctr 2-1=3.0%*;HEK293 MPD ctr-1=-474%*
Cn1c(=O)c(C(=O)Nc2ccccn2)c(O)c2ccccc21	-8.7*	i	i	i	i	nt	nt	nt	nt	i	i	TRPC4 spec 2=i;TRPC4 spec=-21%*;HEK293 MPD ctr 2-1=i;HEK293 MPD ctr-1=-327%*
COc1ccc2ccccc2c1CNCc1ccc(C)cc1	-8*	i	i	i	i	nt	nt	nt	nt	62%*	nt	TRPC4 spec 2=50%*;TRPC4 spec=52%*;HEK293 MPD ctr 2-1=i;HEK293 MPD ctr-1=22%*
OCCCNc1c2ccccc2nc2ccccc12	-6.1*	-6*	i	i	i	-231%*	i	-36%*	46%*	37%*	i
CN1CCN(C(c2ccc(F)cc2)c2nnnn2Cc2cccs2)CC1 (stereo not drawn)	i	i	i	i	i	nt	nt	nt	nt	nt	nt
Cc1cc(OCC(=O)NC2CCN(Cc3ccccc3)CC2)c2c(C)cc(=O)oc2c1	-6.1*	i	i	i	i	-82%*	i	-26%*	i	i	i
CCCCCCc1ccc(N2C[C@H](CCCCC)[C@@H](CC(=O)NCc3ccccc3)C2=O)cc1	i	i	i	22*	i	344%*	i	77%*	i	i	169%*
Cc1c(C(N)=O)c(-c2ccccc2)nn1-c1ccccc1	i	i	i	i	i	nt	nt	nt	nt	nt	nt
CNc1c(NS(=O)(=O)c2ccc(C3CCCCC3)cc2)c(=O)oc2ccccc12	i	i	i	i	i	nt	nt	nt	nt	nt	nt
COCCCn1c(=N)c(C(N)=S)cc2c(=O)n3cccc(C)c3nc21	-6.3*	i	i	i	i	i	i	i	i	i	i
O=C1/C(=C\c2ccc(C(F)(F)F)cc2)CSc2sccc21	-5*	i	i	i	i	i	i	8.5%*	i	i	i
CN(C)C(CNC(=O)CNC(=O)c1ccc2ccccc2c1)c1ccccc1 (stereo not drawn)	i	i	i	i	i	nt	nt	nt	nt	nt	nt
COC(=O)CN1C(=O)N/C(=C/c2ccccc2OC)C1=O	i	i	i	i	i	nt	nt	nt	nt	nt	nt
COc1cc(/C=C2/C(=O)N(c3ccc(Br)cc3)N=C2C)cc(OC)c1OC	-5.4*	i	i	i	i	i	i	i	i	i	i
c1cnc2ccc(C(c3nnnn3C3CCCC3)N3CCSCC3)cc2c1 (stereo not drawn)	-6.2*	i	i	19*	i	120%*	i	32%*	i	98%*	148%*
COCC(=O)N1CCC(Oc2ccc(C(=O)N3CCCCCC3)cc2)CC1	i	i	i	i	i	nt	nt	nt	nt	nt	nt
CN(CC(=O)Nc1c(Cl)cccc1Cl)C(=O)CNC(=O)c1ccc2ccccc2c1	i	i	i	i	i	nt	nt	nt	nt	nt	nt
Cc1cc(N2CCN(C(=O)c3ccco3)CC2)c2ccccc2n1	-6.4*	i	i	i	i	-168%*	i	-29%*	28%*	i	i
Cc1ccc(C(=O)NNC2=Nc3cccc4cccc2c34)cc1	-5.3*	i	i	i	i	i	i	i	i	i	i
CCOc1cc(C2Nc3cccc4cccc(c34)N2)ccc1O	-5.9*	i	i	i	i	-122%*	i	-28%*	57%*	41%*	i
SMILES	TRPC6 inh	TRPC4 inh	TRPC4 act	TRPC6 activator	TRPC4 potent	HEK293 MPD ctr-2	HEK293 MPD ctr 2-2	TRPC4 ctr mod	TRPC4 ctr inh 2	TRPC6 inh conf	TRPC6 act confirm	others
Cc1cccc(NS(=O)(=O)c2cccc(C(=O)N3CCN(S(=O)(=O)c4ccccc4)CC3)c2)c1	-13*	i	i	13*	i	i	i	i	i	110%*	132%*
CCC(C)C(=O)Nc1nnc(SCC(=O)N2C(C)CCCC2C)s1 (stereo not drawn)	i	i	i	i	i	nt	nt	nt	nt	nt	nt
CCOc1ccccc1NC=C1C(=O)OC2(CCCCC2)OC1=O	i	i	i	i	i	nt	nt	nt	nt	nt	nt
O=C1/C(=C/c2cccc(O)c2)SC(=S)N1CC1CCCO1 (stereo not drawn)	i	i	i	i	i	nt	nt	nt	nt	nt	nt
Cc1ccc(S(=O)(=O)Nc2cccc(C(=O)NC3CCN(Cc4ccccc4)CC3)c2)cc1F	i	i	i	i	i	nt	nt	nt	nt	nt	nt
OCC[C@H]1C[C@@H](O)[C@H](O)[C@]2(CCCO2)O1	i	i	i	i	i	nt	nt	nt	nt	nt	nt

Compound activity as filed in PubChem BioAssay.
